Screening data as filed in PubChem BioAssay.
Shown are actives, neighbours in structure and some others; about 1.9% of the full set was active somewhere.
MT stabilizer: microtubule stabilization, imaging screen; HeLa tubulin immunostaining HCS, 24 h; share of cells brighter than vehicle mean+2SD; % tubulin-high responders, % at 10 µM; AID 2205; actives 0.83% (n = 200,000);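 active = plate Z-score above 3 for both tubulin-high and condensed-nucleus cell shares, with cell loss under 80%, at 10 µM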;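 also: anti alpha tubulin signal scored within the nucleus-defined area of each cell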
Insulin prom up: MIN6 insulin promoter up-regulation. MIN6 insulin promoter-GFP reporter, high-content imaging; active compounds read high. z-score at 5 µM. actives 0.3% (n = 190,000). AID 1625;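 active = z-score above 3 at 5 µM with at least 500 cells counted in the well; inconclusive = wells under 500 cells, flagged as cytotoxic or low count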
Autophagy mod: modulators of autophagy | MEF GFP-LC3 puncta imaging; test concentration mostly 10 µM | calls only at 10 µM (by protocol) | actives 0.98% (n = 190,000) | AID 463193;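 active = percentage of spot-positive cells more than 3 SD above its plate mean, without a fluorescence outlier flag or 80% toxicity; inconclusive = no clear call, values can overlap the other calls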;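 also: spot-positive cell cutoff set from DMSO-treated cells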
b-catenin transl: alters nuclear translocation of beta-catenin in HeLa cells; immunofluorescence imaging; nuclear translocation activity, % at 5 µM; AID 1665; actives 0.3% (n = 190,000);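 active = nuclear translocation activity above 50% at 5 µM, with a well cell count of 50 or more; inconclusive = wells under 50 cells across six images, flagged as toxic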;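 also: per-cell ratio of nuclear to cytoplasmic median beta-catenin stain intensity; plate controls were DMSO negative control for no effect and GSK-3 inhibitor IX positive control for full effect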
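Assay system: human HeLa cells, native beta-catenin; doses: 5 µM primary, 0.02–20 µM confirmation; incubation: compound treatment 24 h, 37°C, 5% CO2; technique: fluorescence imaging of beta-catenin antibody stain plus DAPI; measure: % activation, nuclear-to-cytoplasmic median beta-catenin signal ratio per cell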
Active calls of the source: *; i = inactive; u = inconclusive; x = no result given; + = active, no number.

SMILES	MT stabilizer	Insulin prom up	Autophagy mod	b-catenin transl
CCCCN(CCCNC(=O)CN1C(=O)COc2ccccc21)c1ccccc1	2	0.24	+	0
COc1cc(C(=O)Nc2ccc3c(c2)Cc2ccccc2-3)cc(OC)c1OC	5	-0.07	i	6
CCOCCCNC(=O)/C(C#N)=C/c1cc(Br)c(O)c(Br)c1	x	-0.09	x	50*
C=CCN(CC=C)S(=O)(=O)c1ccc(NC(=S)NC(=O)Cc2ccc(OC)cc2)cc1	2	-1.4	i	0
CC1(C)Cc2c(c(-c3ccccc3)[nH]c(=O)c2C#N)CO1	3	3.4*	i	8
COc1ccc(OCCn2cc(/C(N)=N/O)c3ccccc32)cc1	2	3.1*	i	4
CN(C)S(=O)(=O)c1cc(NC(=O)COC(=O)C2CSC3(C)CCC(=O)N23)ccc1Cl (stereo not drawn)	2	-0.35	i	-2
NC(=O)[C@@H]1CCCN1Cc1nc(-c2cccs2)no1	4	-1.4	i	-1
COc1ccc2[nH]cc(CC(=O)O)c2c1	2	0.61	i	1
CCCCN1C(=O)/C(=C/C=C2\N(C)c3ccccc3C2(C)C)SC1=S	11	x	+	13
COc1ccc(C2SCC(=O)N2CCc2ccc(OC)c(OC)c2)cc1 (stereo not drawn)	18*	-0.28	i	82*
C=CCN1C(=O)CC(C(=O)NC)SC1=Nc1ccc(C(=O)OCC)cc1 (stereo not drawn)	3	0.39	i	0
COC(=O)c1cc(NC(=O)c2cccc(C(F)(F)F)c2)c(=O)oc1C	1	1.7	i	-1
O=C(N/N=C/c1ccc[nH]1)c1cc(-c2cccs2)nc2ccccc12	4	-0.61	i	0
Cc1ccc(-c2nn3c(C)nnc3c3ccccc23)cc1S(=O)(=O)NCCO	2	0.35	i	1
Cc1cc(C)nc(-n2ncc3c2CC(c2ccccc2)CC3=O)n1 (stereo not drawn)	3	1.2	i	-2
CCN(CC)S(=O)(=O)c1ccc2oc(C(=O)NCC3COc4ccccc4O3)c(C)c2c1 (stereo not drawn)	23	-3	+	x
COc1ccccc1[C@@H]1C(c2ccc(F)cc2)=NN(c2ccccc2)[C@H]1C(=O)N1CCOC1=O	3	-0.03	+	x
CC1=CC(C)(C)N(C(=O)CCl)c2cc(C)ccc21	3	-0.05	i	1
Cc1ccc(NC2=Nc3ccccc3N3C2=Nc2c(c(C)nn2-c2ccccc2)C3c2ccc(O)c(O)c2)cc1 (stereo not drawn)	4	0.49	+	5
CCN(CC)c1ccc(/C=N/N=C(c2ccccc2)c2ccccc2)c(O)c1	2	2.3	+	5
CCOC(=O)c1cc(CC)sc1/N=C/C1=C(O)CCCC1=O	2	-0.63	i	x
CC1CCCN(c2nc3c(c(=O)[nH]c(=O)n3C)n2CCSc2ncccn2)C1 (stereo not drawn)	9	-0.57	i	-4
COc1ccccc1N1CCN(CC(=O)Nc2ccc(-n3cnnn3)cc2)CC1	2	0.26	i	-1
COc1cccc(C2CC(c3c(F)cccc3Cl)n3nc(N)nc3N2)c1 (stereo not drawn)	3	-0.34	+	2
SMILES	MT stabilizer	Insulin prom up	Autophagy mod	b-catenin transl
CCOC(=O)c1ccccc1Nc1cn(C(C)=O)c2ccccc12	3	x	+	x
CC(C)c1ccc(C2CC(=O)N3CN(C)CSC3=C2C#N)cc1 (stereo not drawn)	5	-0.09	i	x
CCOC(=O)c1[nH]c(C(=O)O)c(OC(=O)CC)c1C	x	0.48	x	-4
CC(C)n1cc(NC(=O)c2cc(-c3ccccc3)on2)cn1	28*	-0.19	i	x
COC(=O)c1ccc(NC(=O)CN2CCN(c3cccc(Cl)c3)CC2)cc1	2	0.62	i	2
COc1ccc(C2N(Cc3ccccc3)CCN2Cc2ccccc2)cc1[N+](=O)[O-]	5	-0.06	+	-3
Cc1nc(Sc2nnnn2C)c2c3c(sc2n1)CCC3	4	-1.3	+	2
[O-][N+]1=c2ccc(Nc3ccccc3)cc2=NC12CCCCC2	29*	-0.35	i	12
COC(=O)c1cn(C(=O)c2ccccc2Cl)c2ccccc12	18*	0.1	i	11
COc1ccc(-c2nn(CCC(=O)O)cc2/C=C/C(=O)O)cc1[N+](=O)[O-]	2	x	i	0
Cc1cccc(C=Nc2ccccc2C(N)=O)c1	37	0	i	x
C(=C\c1ccc2ccccc2n1)/c1ccccc1	x	0.94	x	0
COC(=O)c1ccc(COc2ccc3c(C)c(C)c(=O)oc3c2)o1	4	3.5*	i	x
Cc1cc(C)n2cc(CSc3ccccn3)nc2n1	3	0.12	+	-6
